Experimental data pooled from the literature.
Protocols differ between the studies behind these lines.
Target: Serine/threonine-protein kinase Sgk1 (SGK1, Homo sapiens, UniProt O00141)

CC/C(=N\NC(=O)C(C)Nc1ccccc1)c1ccc(O)c(C)c1O (centres unmarked)  inhibition (enzyme activity; inhibitor; 0.1 µM): 44.6%
O=C1CCc2cc(Nc3cc(OC4CCOCC4)c([N+](=O)[O-])cc3Cl)ccc2N1  remaining binding (cell-free assay; competition with immobilised ligand; 1 µM): 100%
CN(C)C1CCN(CC#Cc2nn(C3CCCC3)c3nc(NCc4ccccc4)ncc23)C1 (centres unmarked)  inhibition (enzyme activity; inhibitor; FRET; 1 µM): 9%
COc1cc(/C=C/C(=O)CC(=O)/C=C/c2ccc(O)c(OC)c2)ccc1O  activity vs control (enzyme activity; inhibitor; 1 µM): 82%
CN(C(=O)c1ccccc1)c1cc(N(C)c2ccc3c(c2)CCc2ccc(C(=O)NCCN4CCOCC4)cc2C3=O)ccc1F  remaining binding (cell-free assay; competition with immobilised ligand; 1 µM): 100%
N#CCCc1ccc2c(c1)-c1[nH]c3ccc([N+](=O)[O-])cc3c1CC(=O)N2  remaining signal (cell-free assay; 0.5 µM): 87.9%
Cc1ccc(NC(=O)c2ccc(C)c(C(F)(F)F)c2)cc1C#Cc1nn(C2CCC(O)CC2)c2ncnc(N)c12 (centres unmarked)  remaining signal (cell-free assay; 10 µM): 90%
CNC(=O)c1cc(Oc2ccc(NC(=O)Nc3ccc(Cl)c(C(F)(F)F)c3)cc2)ccn1  inhibition (enzyme activity; inhibitor; 10 µM): -21%
CC(=O)C1=C(C)N(c2cccc(C(F)(F)F)c2)C(=O)N[C@@H]1c1ccc(C#N)nc1  remaining binding (cell-free assay; competition with immobilised ligand; 1 µM): 100%
CC(C)(C)c1nc(-c2cccc(NS(=O)(=O)c3c(F)cccc3F)c2F)c(-c2ccnc(N)n2)s1  remaining activity (enzyme activity; inhibitor; radiometric; 1 µM): 75%
Fc1cccc(-n2cnc3c(NCc4nc5c(F)c(F)ccc5[nH]4)nc(N4CCOCC4)nc32)c1  binding vs control (binding; competition with immobilised ligand; 10 µM): 24%
CC(C)(C)C(=O)c1sc(NC2CCCCC2)nc1N  remaining activity (enzyme activity; inhibitor; 10 µM): 91%
CN1CC(Oc2cnc(C#N)cc2-c2ccn3nc(NC(=O)C4CC4)cc3c2)C1  inhibition (enzyme activity; inhibitor; 1 µM): 3%
O=C1NC(=O)c2cc(Nc3ccc(F)cc3)c(Nc3ccc(F)cc3)cc21  remaining signal (cell-free assay; 0.5 µM): 103%
Cc1ccc(Nc2nccc(N(C)c3ccc4c(C)n(C)nc4c3)n2)cc1S(N)(=O)=O  inhibition (enzyme activity; inhibitor; 10 µM): -2%
Nc1nc(Nc2ccccc2)sc1C(=O)c1c(F)cccc1F  remaining activity (enzyme activity; inhibitor; 10 µM): 98%
Oc1cccc(-c2nc(N3CCOCC3)c3oc4ncccc4c3n2)c1  remaining activity (enzyme activity; inhibitor; 10 µM): 92%
COc1cc2ncnc(Nc3ccc(Oc4ccccc4)c(C)c3C)c2cc1OC  inhibition (enzyme activity; inhibitor; 1 µM): 0%
CSc1nc(C)c(-c2ccnc(Nc3ccc(N4CCOCC4)cc3)c2)[nH]1  inhibition (enzyme activity; inhibitor; 10 µM): 34.8%
Cc1ccc(C(=O)Nc2ccc(CN3CCN(C)CC3)c(C(F)(F)F)c2)cc1C#Cc1cnc2cccnn12  remaining activity (enzyme activity; inhibitor; 23.5 nM): 94%
Cc1nc(C2CCN(C(=O)c3ccc(OC(F)(F)F)cc3N)CC2)c2ncc(N3CCN(C)CC3)cc2n1  remaining binding (cell-free assay; competition with immobilised ligand; 1 µM): 100%
CNc1cccc2cc(C(=O)Nc3ccc(C(=O)O)cc3)c(=O)[nH]c12  inhibition (enzyme activity; inhibitor; 10 µM): 8.2%
CC1=C(C#N)C(c2ccc3c(c2)c(NC(=O)c2ccccc2C)nn3C)C(C#N)=C(C)N1  remaining binding (cell-free assay; competition with immobilised ligand; 1 µM): 89%
FC(F)c1nc2ccccc2n1-c1nc(N2CCOCC2)nc(N2CCOCC2)n1  remaining activity (enzyme activity; inhibitor; 10 µM): 98%
O=C(Nc1cnn(-c2csc(C(=O)NC3COC3)c2)c1)Nc1c(F)cccc1Cl  remaining activity (enzyme activity; inhibitor; 5 µM): 95.4%
CCCOc1ccc(OC)c(F)c1C(=O)c1ccc(C(=O)N[C@@H]2CNC[C@H]2NC(=O)c2ccc3[nH]ncc3c2)cc1  remaining activity (enzyme activity; inhibitor; 0.75 µM): 34%
C=CC(=O)Nc1cc(Nc2nccc(Nc3cc(Cl)c(F)cc3C(C)(C)O)n2)c(OC)cc1N1CC[C@@H](N(C)C)C1  inhibition (enzyme activity; inhibitor; 1 µM): 12%
CCN(CC)CCNC(=O)c1c(C)[nH]c(/C=C2\C(=O)Nc3ccc(F)cc32)c1C  inhibition (enzyme activity; inhibitor; 0.3 µM): 28%
O=C(NCCCC1CCCCC1)c1ccc(CNC(=O)c2cnn(-c3ccccc3)c2C(F)(F)F)cc1  remaining binding (cell-free assay; competition with immobilised ligand; 0.1 µM): 100%
CNCc1ccc(-c2cc(-c3nc(-c4ccc(S(=O)(=O)C(C)C)cc4)cnc3N)on2)cc1  inhibition (enzyme activity; inhibitor; 0.4 µM): 0%
CN(c1ncccc1CNc1nc(Nc2ccc3c(c2)CC(=O)N3)ncc1C(F)(F)F)S(C)(=O)=O  inhibition (enzyme activity; inhibitor; 1 µM): 13.4%
O=C(NS(=O)(=O)c1ccc(NCC2CCOCC2)c([N+](=O)[O-])c1)c1ccc(N2CCN(Cc3ccc(C(F)(F)F)cc3-c3ccc(Cl)cc3)CC2)cc1Oc1cnc2[nH]ccc2c1  remaining binding (cell-free assay; competition with immobilised ligand; 1 µM): 88%
FC(F)(F)Oc1cccc(-c2cnc3ccc(-c4ccncc4)nn23)c1  activity vs control (enzyme activity; inhibitor; radiometric; 1 µM): 103%
O=C(N1CCS(=O)(=O)CC1)N1C[C@H](c2ccc(OC(F)(F)F)cc2)C[C@H](c2nc(C3CC3)no2)C1  remaining binding (cell-free assay; competition with immobilised ligand; 1 µM): 91%
COc1cc(Nc2cnc(C#N)c(O[C@H](C)CN(C)C)n2)ncc1-c1cnn(C)c1  remaining activity (enzyme activity; inhibitor; radiometric; 10 µM): 22%
